The source made the active and inactive calls.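 How the source made its calls, unless noted: active means visual image review flags a hit and inhibition of aggregation exceeds 20%; inconclusive means visual hit but inhibition at or below 20%; inactive means no hit on visual image review.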
Experiments:
[1] = inhibitors of TNFa-induced NFkB p65 translocation, primary screen, imaging, HUVEC, MLSMR starter and 10KST1 sets (AID 438;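 active means inhibition above 20% together with a positive visual image hit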;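 further: compound added about 3h40 before a 20 min TNFalpha stimulation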;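 on inhibition: signal is the nuclear over cytoplasmic p65 intensity ratio per well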); details: HUVEC TNFa-induced p65 nuclear translocation; cell count: measured here: nuclei count (cytotoxicity indicator), at 2.08 µM; inhibition: at 2 µM, stronger effect = higher value, 0% TNFa-plus-vehicle, 100% no-TNFa wells
[2] = reduction of polyQ htt aggregates in cells – imaging, exon1htt(103Q)mCFP cells, high-content imaging, primary screen (AID 483); details: exon1htt(103Q)mCFP cell line, aggregate imaging, at 2 µM; inhibition of aggregation: stronger effect = higher value; nuclei count: measured here: cell count, toxicity;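 further: compound exposure lasted 3 days before fixation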;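 on nuclei count: percent of the per-plate median nuclei count of sample wells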
[3] = endothelial E-selectin expression blockers – imaging, HUVEC, immunofluorescence, MLSMR starter and 10KST1 sets, primary screen (AID 487;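 active means visually confirmed hit in the image check and inhibition above 20%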;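 on inhibition: signal is fraction of cell area covered by stained E-selectin grains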;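 on nuclei count: 100% = median nuclei count of all wells on the same plate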); details: HUVEC TNFalpha-induced E-selectin immunofluorescence imaging, at 2 µM; inhibition: stronger effect = higher value; nuclei count: measured here: cell number, toxicity
[4] = molecular target: Voltage-gated potassium channel subunit beta-2 (Rattus norvegicus) (UniProt P62483); test: inhibitors of rat Kvbeta2 reductase activity – biochemical, NADPH fluorescence, primary screen (AID 622;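 active means fluorescence slope higher than the sample average by over 3 SD, cut at about -0.22 in these data, passing the limit was not always enough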;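 further: slope of raw intensity against log time taken from 70 to 1610 s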); details: recombinant KvBeta, 4-cyanobenzaldehyde reduction, at 10 µM, stronger effect = higher value
[5] = molecular target: Voltage-gated potassium channel subunit beta-2 (Rattus norvegicus) (UniProt P62483); test: enhancers of rat Kvbeta2 NADPH turnover – biochemical, NADPH fluorescence, primary screen (AID 623;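 active means NADPH fluorescence slope more negative than the mean of all samples by about 3 SD, 99.7% confidence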;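 further: fluorescence intensity change per second fitted from 20 to 320 s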); details: Recombinant KvBeta, NADPH fluorescence decrease slope, 10 min; at 10 µM; stronger effect = lower value
[6] = molecular target: Alpha-2C adrenergic receptor (Homo sapiens) (UniProt P18825); test: compounds altering alpha2C-coupled GIRK flux – cell-based, HEK293 alpha2C/GIRK1/2, thallium flux, primary screen (AID 624;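 active means fluorescence slope after compound addition differing from the mean of all screened samples at 99.7% confidence, in either direction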;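 further: slope of fluorescence ratio to pre-addition baseline per second over 15 to 24 s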); details: thallium flux BTC fluorescence, at 10 µM, actives lie on both sides
[7] = inhibitors of larval lipid processing in zebrafish, primary screen, whole organism, PED6 fluorescence, gall bladder and intestine (AID 686;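 active means a full or partial loss of lipid-probe fluorescence in the fish gall bladder, intestine or both, judged by eye; inactive means no fluorescence loss, or compound toxic to the fish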;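 further: larvae 5 to 7 days old with five fish per well; signal comes from phospholipase A2 cleavage of quenched PED6 carried via bile; overnight exposure to compound and PED6 before scoring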); details: Zebrafish larvae PED6 lipid processing, fluorescence scoring; screened at 20 µM (by protocol)
In short: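 Also added: quenched phospholipase substrate PED6, 100 nM final, ingested by larvae; System: zebrafish larvae, 5-7 d; Quantity: 5 larvae per well; Compound: 20 µM single dose; Schedule: overnight compound and PED6 incubation; Read-out: visual per-well fluorescence inhibition score; Measured by: By-eye fluorescence microscopy; Medium: E3.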

[8] = blockers of RIG-like receptor reporter activation – cell-based, Sendai virus stimulus, luciferase, 10K MLSCN set, TLR/RLR signaling modifier project, primary screen (AID 602276;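 active means inhibition at or above 50% at 10 µM; inactive means inhibition below 50%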;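 further: firefly luciferase from ISG56 promoter only with Renilla not read in this screen; 0% = Sendai virus plus DMSO and 100% = medium plus DMSO without virus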); details: HEK293 RL24 IRF3 luciferase reporter, at 10 µM, stronger effect = higher value
[9] = TLR3 IRF3 reporter activation blockers – cell-based, poly I:C stimulus, luciferase, 10K MLSCN set, primary screen (AID 602277;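 active means inhibition of the reporter signal at or above 50%; inactive means inhibition below 50%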); details: HEK293-TLR3 RL24 IRF3 luciferase reporter, at 10 µM, stronger effect = higher value

Chain of Voltage-gated potassium channel subunit beta-2 (Rattus norvegicus) (P62483 whole entry, looked up): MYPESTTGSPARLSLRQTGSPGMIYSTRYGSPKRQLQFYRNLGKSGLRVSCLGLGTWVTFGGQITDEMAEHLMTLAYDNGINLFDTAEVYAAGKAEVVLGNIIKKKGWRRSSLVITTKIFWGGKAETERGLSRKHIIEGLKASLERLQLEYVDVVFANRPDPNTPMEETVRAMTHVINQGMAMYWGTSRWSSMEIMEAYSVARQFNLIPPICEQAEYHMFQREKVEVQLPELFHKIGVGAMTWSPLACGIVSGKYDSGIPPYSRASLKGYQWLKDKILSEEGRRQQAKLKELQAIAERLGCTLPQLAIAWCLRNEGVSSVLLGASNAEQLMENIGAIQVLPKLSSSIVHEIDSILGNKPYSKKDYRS
Chain of Alpha-2C adrenergic receptor (Homo sapiens) (P18825 whole entry, looked up): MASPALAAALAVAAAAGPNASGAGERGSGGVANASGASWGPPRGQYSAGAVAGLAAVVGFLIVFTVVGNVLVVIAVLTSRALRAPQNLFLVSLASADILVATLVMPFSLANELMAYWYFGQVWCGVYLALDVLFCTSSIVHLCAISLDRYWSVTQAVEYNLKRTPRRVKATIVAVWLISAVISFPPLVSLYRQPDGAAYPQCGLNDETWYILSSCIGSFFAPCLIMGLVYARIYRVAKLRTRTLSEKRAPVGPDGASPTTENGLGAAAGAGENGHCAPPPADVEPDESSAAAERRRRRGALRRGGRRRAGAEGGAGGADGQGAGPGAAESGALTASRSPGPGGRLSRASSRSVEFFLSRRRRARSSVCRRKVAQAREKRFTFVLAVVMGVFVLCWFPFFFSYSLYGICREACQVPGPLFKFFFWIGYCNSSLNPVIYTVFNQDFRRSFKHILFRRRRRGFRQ

Structure (SMILES) | cell count [1] | inhibition [1] | inhibition of aggregation [2] | nuclei count [2] [%] | inhibition [3] | nuclei count [3] [%] | fluorescence slope [4] | NADPH fluorescence slope [5] | slope [6] | outcome [7] | inhibition [8] | inhibition [9]
COc1ccccc1OCc1ccc(C(=O)N2CCN(C(=O)c3ccco3)CC2)cc1 | 502 | -32.6% (inactive) | 6% (inactive) | 98.6 | -92.1% (inactive) | 103 | -0.416 (inactive) | -3e-05 (inactive) | 0.00401 (inactive) | inactive | 1.91% (inactive) | 18% (inactive)
CSc1ncc(Cl)c(C(=O)Nc2ccc(S(=O)(=O)N3CCOCC3)cc2)n1 | 288 | -0.8% (inactive) | -8.6% (inactive) | 101 | 2.7% (inactive) | 131 | -0.433 (inactive) | -5.7e-05 (inactive) | 0.00479 (inactive) | inactive | 4.78% (inactive) | 0.446% (inactive)
O=C1CCC(C(=O)N(Cc2ccco2)C2(C(=O)NC3CCCC3)CCCCC2)N1 (stereo unspecified) | 428 | -6.8% (inactive) | -16.4% (inactive) | 116 | -39.9% (inactive) | 139 | -0.428 (inactive) | 4.8e-06 (inactive) | 0.00488 (inactive) | inactive | 5.55% (inactive) | 13.4% (inactive)
O=C(Nc1nnc(SCC(=O)N2CCCCC2)s1)C1CCCCC1 | 437 | -3.4% (inactive) | 1.9% (inactive) | 99.2 | -34.7% (inactive) | 118 | -0.346 (inactive) | -3.5e-05 (inactive) | 0.00464 (inactive) | inactive | 9.52% (inactive) | 13.5% (inactive)
Cc1ccc(Cl)cc1N1CCN(C(=O)c2cn(C)c(=O)c3c2c2ccccc2n3C)CC1 | 270 | -3.3% (inactive) | 17.2% (inactive) | 8 | -33.6% (inactive) | 114 | -0.352 (inactive) | -2e-05 (inactive) | 0.00673 (inactive) | inactive | 16.1% (inactive) | 28% (inactive)
Cc1nn(Cc2ccccc2)c(C)c1NC(=O)c1cc(-c2ccco2)on1 | 408 | -8.1% (inactive) | -15.5% (inactive) | 101 | -15.3% (inactive) | 101 | -0.347 (inactive) | -6.8e-06 (inactive) | 0.00588 (inactive) | inactive | 9.89% (inactive) | 12.8% (inactive)
COC(=O)c1ccccc1NC(=O)C12CCC(C)(C(=O)O1)C2(C)C (stereo unspecified) | 358 | 1.7% (inactive) | -12.1% (inactive) | 106 | 29.1% (inactive) | 92.7 | -0.433 (inactive) | -4.4e-05 (inactive) | 0.00406 (inactive) | inactive | 20.2% (inactive) | 22.6% (inactive)
Cc1oc2c(c1C(=O)NCc1ccccc1)CCCC2 | 437 | 1.3% (inactive) | -13.6% (inactive) | 108 | 4.8% (inactive) | 130 | -0.464 (inactive) | -4.8e-05 (inactive) | 0.00391 (inactive) | inactive | 9.63% (inactive) | 4.5% (inactive)
COc1ccccc1N1CCN(c2cc(N3CCCC3)nc(C)n2)CC1 | 310 | 7.3% (inactive) | 0% (inactive) | 102 | -60.1% (inactive) | 136 | -0.471 (inactive) | -7.2e-05 (inactive) | 0.0045 (inactive) | inactive | 3.33% (inactive) | 1.07% (inactive)
Cc1cc(N2C(=O)CC(N3CCN(c4ccc(C(=O)c5cccs5)cc4)CC3)C2=O)no1 (stereo unspecified) | 654 | 10.8% (inactive) | -3% (inactive) | 112 | -31.2% (inactive) | 93.1 | -0.392 (inactive) | -4.4e-05 (inactive) | 0.00594 (inactive) | inactive | -4.13% (inactive) | -9.36% (inactive)
COc1ccc(-n2nc3cc(C)c(N)c(Br)c3n2)cc1 | 336 | -6.8% (inactive) | 3.9% (inactive) | 59.9 | -17.3% (inactive) | 83.5 | -0.411 (inactive) | -4.9e-05 (inactive) | 0.00393 (inactive) | inactive | -10.7% (inactive) | -36.5% (inactive)
Cc1nn(C(=O)c2ccccc2)c2c1C(=O)CC(C)(C)C2 | 380 | 1.3% (inactive) | -11.8% (inactive) | 104 | -114% (inactive) | 112 | -0.419 (inactive) | -1e-05 (inactive) | 0.00514 (inactive) | inactive | 18.8% (inactive) | 17.1% (inactive)
O=C(Nc1cccnc1)Nc1ccc(F)c(Cl)c1 | 347 | 11.8% (inactive) | -11.4% (inactive) | 94.2 | -15.8% (inactive) | 107 | -0.517 (inactive) | 1.7e-05 (inactive) | 0.00552 (inactive) | inactive; toxic | -39.2% (inactive) | -103% (inactive)

Source: PubChem BioAssay
